From ChEMBL document CHEMBL1800056, “Discovery of 2-(6-{[(6-fluoroquinolin-2-yl)methyl]amino}bicyclo[3.1.0]hex-3-yl)-N-hydroxypyrimidine-5-carboxamide (CHR-3996), a class I selective orally active histone deacetylase inhibitor” (J Med Chem, 2010)
The source made the active and inactive calls. No cut-off for these calls is given here.

How the values were obtained:
Rattus norvegicus = assay: AUC (0 to t) in rat at 1 mg/kg, iv; format: ADME, organism-based, Plasma; parameters: dose 1 mg/kg, route intravenous; settings: in vivo
Method in brief: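 Rat single dose, iv 1 mg/kg or po 10 mg/kg, both in 1% DMSO-HPβC (11.25% w/v). AUC0-t in ng h/mL, clearance in (mL/min)/kg, t1/2 in h, F in %.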

U-937 = assay: Ratio of GI50 for SAHA to compound for human U937 cells after 72 hrs by WST-1 assay; format: functional
Method in brief: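 Cells seeded at (1-5) × 10³/well in serum-containing medium and grown 24 h at 37 °C, 5% CO₂. They were then exposed for 72 h to HDAC inhibitor (0.6-10000 nM), with SAHA run alongside in the same panel. WST-1 was added for the final 4 h and read at 450 nm (650 nm reference). GI50 taken as 50% inhibition of the vehicle response, n = 6.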

LoVo = assay: Antitumor activity against human LoVo cells xenografted in nude BALB/c mouse assessed as reduction in tumor volume at 25 mg/kg, po administered QD for 19 days; format: functional, organism-based; parameters: dose 25 mg/kg
Method in brief: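 LoVo colorectal xenograft grown subcutaneously in female BALB/c nude mice, run at EpiStem. Compound given orally daily at 25 or 50 mg/kg; tumor volume followed.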

Mus musculus = assay: Toxicity in human HCT116 cells xenografted CrTac:NCr-Fox1 nude mouse at 50 mg/kg, po administered daily for 16 days; format: organism-based, HCT-116; parameters: dose 50 mg/kg, route oral; settings: in vivo, 384 h
Method in brief: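 Female CrTac:NCr-Fox1(nu) athymic mice, 6-8 weeks old, given bilateral sc HCT116 implants (2 million cells). Oral dosing at 50 mg/kg in 10% DMSO-saline, once daily from day 6 (tumors ~5 mm mean diameter) until day 16. Controls received vehicle. Tumor size and body weight recorded three times weekly.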

AUCt (Rattus norvegicus) [ng·h/mL]	Structure (SMILES)	RatioGI50 (U-937)	Activity (LoVo)	Activity (Mus musculus)
124	O=C(NO)c1cnc(N2C[C@@H]3[C@H](C2)[C@H]3NCc2ccc3cc(F)ccc3n2)nc1 [NANATINOSTAT]	8.7	Active	–
–	O=C(NO)c1cnc(N2C[C@@H]3[C@H](C2)[C@H]3NCc2ccc(Cl)cc2)nc1	–	–	Non-toxic
